From ChEMBL document CHEMBL3351523 (Bioorg Med Chem, 2014)

Tested on: Poliovirus 1
Assay: Antiviral activity against Poliovirus type 1 Sabin strain infected in african green monkey Vero 76 cells assessed as reduction in plaque number after 2 days by plaque reduction assay
Format: functional, organism-based
Details: Enterovirus C, 48 h

SMILES | EC50 [µM]
FC(F)(F)c1ccc2c(c1)nc(Cc1ccccc1)n2C[C@@H]1CCCN2CCCC[C@H]12 | 60
FC(F)(F)c1ccc2c(c1)nc(Cc1ccccc1)n2C[C@H]1CCCN2CCCC[C@H]12 | > 100
Nc1ccc(Cc2nc3ccccc3[nH]2)cc1 | 58
FC(F)(F)c1ccc2[nH]c(Cc3ccc(Cl)cc3)nc2c1 | > 100
COc1ccc(Cc2nc3cc(C(F)(F)F)ccc3[nH]2)cc1 | > 100

Tested on: Yellow fever virus
Assay: Antiviral activity against Yellow fever virus infected in BHK21 cells assessed as inhibition of virus-induced cytopathogenicity after 3 to 4 days by MTT assay
Format: functional, organism-based
Details: BHK-21

SMILES | EC50 [µM]
FC(F)(F)c1ccc2c(c1)nc(Cc1ccccc1)n2C[C@@H]1CCCN2CCCC[C@H]12 | > 100
FC(F)(F)c1ccc2c(c1)nc(Cc1ccccc1)n2C[C@H]1CCCN2CCCC[C@H]12 | > 100
Nc1ccc(Cc2nc3ccccc3[nH]2)cc1 | > 100
FC(F)(F)c1ccc2[nH]c(Cc3ccc(Cl)cc3)nc2c1 | > 100
COc1ccc(Cc2nc3cc(C(F)(F)F)ccc3[nH]2)cc1 | > 100

Tested on: Human immunodeficiency virus 1
Assay: Antiviral activity against HIV1 infected in human MT4 cells assessed as inhibition of virus-induced cytopathogenicity after 4 days by MTT assay
Format: functional, organism-based
Details: Human immunodeficiency virus 1, MT4, 96 h
How it was run: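 MT-4 cells (1 × 10^4/well in RPMI) were infected acutely with HIV-1 IIIB, 100 CCID50 (m.o.i. 0.01), with serial dilutions from 100 µM, 1:5. After 4 days at 37 °C, protection from virus-induced cytopathogenicity was read by MTT. EC50 came from linear regression against untreated controls.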

SMILES | EC50 [µM]
FC(F)(F)c1ccc2c(c1)nc(Cc1ccccc1)n2C[C@@H]1CCCN2CCCC[C@H]12 | > 100
FC(F)(F)c1ccc2c(c1)nc(Cc1ccccc1)n2C[C@H]1CCCN2CCCC[C@H]12 | > 100
Nc1ccc(Cc2nc3ccccc3[nH]2)cc1 | > 100
FC(F)(F)c1ccc2[nH]c(Cc3ccc(Cl)cc3)nc2c1 | > 100
COc1ccc(Cc2nc3cc(C(F)(F)F)ccc3[nH]2)cc1 | > 100

Tested on: not listed separately
Assay: Selectivity index, ratio of CC50 for african green monkey Vero 76 cells to EC50 for Coxsackievirus B5
Format: toxicity, cell-based
Details: read-out: Ratio CC50/EC50
How it was run: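 Mock-infected Vero-76 cells were tested in parallel on the same 24-well plates as the plaque assays (seeding 4 × 10^5 cells/mL, D-MEM with FBS), with serial compound dilutions at 37 °C, 5% CO2. Viability was read after 48–96 h by crystal violet staining. CC50 by linear regression; selectivity index = Vero-76 CC50/EC50 for CVB-5 or RSV.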

SMILES | selectivity ratio
FC(F)(F)c1ccc2c(c1)nc(Cc1ccccc1)n2C[C@@H]1CCCN2CCCC[C@H]12 | > 10
FC(F)(F)c1ccc2c(c1)nc(Cc1ccccc1)n2C[C@H]1CCCN2CCCC[C@H]12 | 1.24
Nc1ccc(Cc2nc3ccccc3[nH]2)cc1 | > 5.88
FC(F)(F)c1ccc2[nH]c(Cc3ccc(Cl)cc3)nc2c1 | 2.69
COc1ccc(Cc2nc3cc(C(F)(F)F)ccc3[nH]2)cc1 | 4.6

Tested on: Coxsackievirus B5
Assay: Antiviral activity against Coxsackievirus B5 infected in african green monkey Vero 76 cells assessed as reduction in plaque number after 3 days by plaque reduction assay
Format: functional, organism-based
Details: Enterovirus B, 72 h

SMILES | EC50 [µM]
FC(F)(F)c1ccc2c(c1)nc(Cc1ccccc1)n2C[C@@H]1CCCN2CCCC[C@H]12 | 10
FC(F)(F)c1ccc2c(c1)nc(Cc1ccccc1)n2C[C@H]1CCCN2CCCC[C@H]12 | 75
Nc1ccc(Cc2nc3ccccc3[nH]2)cc1 | 17
FC(F)(F)c1ccc2[nH]c(Cc3ccc(Cl)cc3)nc2c1 | 26
COc1ccc(Cc2nc3cc(C(F)(F)F)ccc3[nH]2)cc1 | 20

Tested on: Bovine viral diarrhea virus 1
Assay: Antiviral activity against Bovine viral diarrhea virus infected in MDBK cells assessed as inhibition of virus-induced cytopathogenicity after 3 to 4 days by MTT assay
Format: functional, organism-based
Details: Bovine viral diarrhea virus isolates and strains

SMILES | EC50 [µM]
FC(F)(F)c1ccc2c(c1)nc(Cc1ccccc1)n2C[C@@H]1CCCN2CCCC[C@H]12 | > 100
FC(F)(F)c1ccc2c(c1)nc(Cc1ccccc1)n2C[C@H]1CCCN2CCCC[C@H]12 | > 100
Nc1ccc(Cc2nc3ccccc3[nH]2)cc1 | > 100
FC(F)(F)c1ccc2[nH]c(Cc3ccc(Cl)cc3)nc2c1 | > 100
COc1ccc(Cc2nc3cc(C(F)(F)F)ccc3[nH]2)cc1 | > 100

Tested on: not listed separately
Assay: Cytotoxicity against mock-infected MDBK cells after 48 to 96 hrs by MTT assay
Format: cell-based, Bos taurus
Details: cattle
How it was run: (§1)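 Mock-infected MDBK (6 × 10^5 cells/mL; MEM-E, 10% horse serum, 1 mM pyruvate) or BHK (1 × 10^6 cells/mL; MEM-E, 10% FBS) cells were incubated at 37 °C, 5% CO2 with serial dilutions from 100 µM, 1:5. Viability by MTT after 48–96 h. CC50 from linear regression against untreated controls.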

SMILES | CC50 [µM]
FC(F)(F)c1ccc2c(c1)nc(Cc1ccccc1)n2C[C@@H]1CCCN2CCCC[C@H]12 | > 100
FC(F)(F)c1ccc2c(c1)nc(Cc1ccccc1)n2C[C@H]1CCCN2CCCC[C@H]12 | 28
Nc1ccc(Cc2nc3ccccc3[nH]2)cc1 | > 100
FC(F)(F)c1ccc2[nH]c(Cc3ccc(Cl)cc3)nc2c1 | 16
COc1ccc(Cc2nc3cc(C(F)(F)F)ccc3[nH]2)cc1 | 56

Tested on: Vaccinia virus
Assay: Antiviral activity against Vaccinia Virus infected in african green monkey Vero 76 cells assessed as reduction in plaque number after 3 days by plaque reduction assay
Format: functional, organism-based
Details: Orthopoxvirus vaccinia, 72 h

SMILES | EC50 [µM]
FC(F)(F)c1ccc2c(c1)nc(Cc1ccccc1)n2C[C@@H]1CCCN2CCCC[C@H]12 | > 100
FC(F)(F)c1ccc2c(c1)nc(Cc1ccccc1)n2C[C@H]1CCCN2CCCC[C@H]12 | > 100
Nc1ccc(Cc2nc3ccccc3[nH]2)cc1 | > 100
FC(F)(F)c1ccc2[nH]c(Cc3ccc(Cl)cc3)nc2c1 | > 100
COc1ccc(Cc2nc3cc(C(F)(F)F)ccc3[nH]2)cc1 | > 100

Tested on: Reovirus sp.
Assay: Antiviral activity against Reovirus type-1 infected in BHK21 cells assessed as inhibition of virus-induced cytopathogenicity after 3 to 4 days by MTT assay
Format: functional, organism-based
Details: BHK-21

SMILES | EC50 [µM]
FC(F)(F)c1ccc2c(c1)nc(Cc1ccccc1)n2C[C@@H]1CCCN2CCCC[C@H]12 | > 100
FC(F)(F)c1ccc2c(c1)nc(Cc1ccccc1)n2C[C@H]1CCCN2CCCC[C@H]12 | > 100
Nc1ccc(Cc2nc3ccccc3[nH]2)cc1 | > 100
FC(F)(F)c1ccc2[nH]c(Cc3ccc(Cl)cc3)nc2c1 | > 100
COc1ccc(Cc2nc3cc(C(F)(F)F)ccc3[nH]2)cc1 | > 100

Tested on: Human alphaherpesvirus 1
Assay: Antiviral activity against HSV1 infected in african green monkey Vero 76 cells assessed as reduction in plaque number after 3 days by plaque reduction assay
Format: functional, organism-based
Details: Human alphaherpesvirus 1, Vero, 72 h

SMILES | EC50 [µM]
FC(F)(F)c1ccc2c(c1)nc(Cc1ccccc1)n2C[C@@H]1CCCN2CCCC[C@H]12 | > 100
FC(F)(F)c1ccc2c(c1)nc(Cc1ccccc1)n2C[C@H]1CCCN2CCCC[C@H]12 | > 100
Nc1ccc(Cc2nc3ccccc3[nH]2)cc1 | > 100
FC(F)(F)c1ccc2[nH]c(Cc3ccc(Cl)cc3)nc2c1 | > 100
COc1ccc(Cc2nc3cc(C(F)(F)F)ccc3[nH]2)cc1 | > 100

Tested on: not listed separately
Assay: Cytotoxicity against mock-infected african green monkey Vero 76 cells after 48 to 96 hrs by MTT assay
Format: cell-based
Details: chlorocebus sabaeus, mock-infected Vero 76 cells

SMILES | CC50 [µM]
FC(F)(F)c1ccc2c(c1)nc(Cc1ccccc1)n2C[C@@H]1CCCN2CCCC[C@H]12 | > 100
FC(F)(F)c1ccc2c(c1)nc(Cc1ccccc1)n2C[C@H]1CCCN2CCCC[C@H]12 | 93
Nc1ccc(Cc2nc3ccccc3[nH]2)cc1 | > 100
FC(F)(F)c1ccc2[nH]c(Cc3ccc(Cl)cc3)nc2c1 | 70
COc1ccc(Cc2nc3cc(C(F)(F)F)ccc3[nH]2)cc1 | 92

Tested on: Vesicular stomatitis virus
Assay: Antiviral activity against Vesicular stomatitis virus infected in african green monkey Vero 76 cells assessed as reduction in plaque number after 2 days by plaque reduction assay
Format: functional, organism-based
Details: 48 h

SMILES | EC50 [µM]
FC(F)(F)c1ccc2c(c1)nc(Cc1ccccc1)n2C[C@@H]1CCCN2CCCC[C@H]12 | > 100
FC(F)(F)c1ccc2c(c1)nc(Cc1ccccc1)n2C[C@H]1CCCN2CCCC[C@H]12 | > 100
Nc1ccc(Cc2nc3ccccc3[nH]2)cc1 | > 100
FC(F)(F)c1ccc2[nH]c(Cc3ccc(Cl)cc3)nc2c1 | > 100
COc1ccc(Cc2nc3cc(C(F)(F)F)ccc3[nH]2)cc1 | > 100

Tested on: not listed separately
Assay: Cytotoxicity against mock-infected human MT4 cells after 96 hrs by MTT assay
Format: cell-based
Details: not given
How it was run: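 Exponentially growing MT-4 cells were seeded at 1 × 10^5 cells/mL in RPMI-1640 with 10% FBS and held at 37 °C, 5% CO2 with serial compound dilutions. Viability was read by MTT after 96 h. CC50 from linear regression against untreated controls.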

SMILES | CC50 at 96 h [µM]
FC(F)(F)c1ccc2c(c1)nc(Cc1ccccc1)n2C[C@@H]1CCCN2CCCC[C@H]12 | > 100
FC(F)(F)c1ccc2c(c1)nc(Cc1ccccc1)n2C[C@H]1CCCN2CCCC[C@H]12 | 100
Nc1ccc(Cc2nc3ccccc3[nH]2)cc1 | > 100
FC(F)(F)c1ccc2[nH]c(Cc3ccc(Cl)cc3)nc2c1 | > 100
COc1ccc(Cc2nc3cc(C(F)(F)F)ccc3[nH]2)cc1 | 69

Tested on: not listed separately
Assay: Cytotoxicity against mock-infected BHK21 cells after 48 to 96 hrs by MTT assay
Format: functional
Details: Mesocricetus auratus, BHK-21
How it was run: as §1

SMILES | CC50 [µM]
FC(F)(F)c1ccc2c(c1)nc(Cc1ccccc1)n2C[C@@H]1CCCN2CCCC[C@H]12 | 15
FC(F)(F)c1ccc2c(c1)nc(Cc1ccccc1)n2C[C@H]1CCCN2CCCC[C@H]12 | 25
Nc1ccc(Cc2nc3ccccc3[nH]2)cc1 | > 100
FC(F)(F)c1ccc2[nH]c(Cc3ccc(Cl)cc3)nc2c1 | 20
COc1ccc(Cc2nc3cc(C(F)(F)F)ccc3[nH]2)cc1 | 60

Tested on: Respiratory syncytial virus
Assay: Antiviral activity against Respiratory syncytial virus infected in african green monkey Vero 76 cells assessed as reduction in plaque number after 5 days by plaque reduction assay
Format: functional, organism-based
Details: human respiratory syncytial virus, 120 h

SMILES | EC50 [µM]
FC(F)(F)c1ccc2c(c1)nc(Cc1ccccc1)n2C[C@@H]1CCCN2CCCC[C@H]12 | > 100
FC(F)(F)c1ccc2c(c1)nc(Cc1ccccc1)n2C[C@H]1CCCN2CCCC[C@H]12 | > 100
Nc1ccc(Cc2nc3ccccc3[nH]2)cc1 | > 100
FC(F)(F)c1ccc2[nH]c(Cc3ccc(Cl)cc3)nc2c1 | > 100
COc1ccc(Cc2nc3cc(C(F)(F)F)ccc3[nH]2)cc1 | > 100
